Several values for one entry are separate records, joined by “and”; a condition that tells them apart may be missing. Equal entries are not always repeated.
Test system: Fibroblast
Experiment: Multiplex assay against human fibroblast
Assay type: toxicity, cell-based
Procedure, shortened: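 Imaging took place on a CQ1 microscope at 37°C and 5% CO2 once compound had been added to live cells stained at seeding with Hoechst33342, BioTracker Green Microtubule Cytoskeleton Dye, MitoTracker Red and Annexin V Alexa Fluor 680. CellPathfinder machine-learning gating classed cells as Hoechst high-intensity objects or normal cells, classed normal cells as having healthy, pyknosed or fragmented nuclei, and classed pyknosed cells as mitotic or apoptotic. Tubulin, mitochondrial-mass and membrane-permeability phenotypes are per cents of the healthy-nucleus cells.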

[1] = 12 h, 1 µM, compound concentration 1 uM
[2] = 12 h, 10 µM, compound concentration 10 uM
[3] = 24 h, 1 µM, compound concentration 1 uM
[4] = 24 h, 10 µM, compound concentration 10 uM
[5] = 48 h, 1 µM, compound concentration 1 uM
[6] = 48 h, 10 µM, compound concentration 10 uM

In the case of `COc1cc(OC2CCN(C(C)=O)CC2)ccc1C(=O)N1CCC(N2C(=O)OCc3ccccc32)CC1`, the “Population Apoptotic (%)” value [1] is reported as 41% and 40%, the “Population Fragmented Nuclei (%)” value [1] is reported as 12% and 29% and the “Population Healthy Nuclei (%)” value [1] is reported as 64% and 52%. The “Population Hoechst High Intensity Objects (%)” value [1] was 5% and 3%, the “Population Membrane Permeable-Phenotype (%)” value [1] was 2% and 0% and the “Population Mitochondria Different-Phenotype (%)” value [1] was 5% and 3%. The “Population Mitotic Cells (%)” value [1] was 58% and 59%, the “Population Normal (%)” value [1] was 94% and 96% and the “Population Pyknosed Nuclei (%)” value [1] was 22% and 17%. The “Population Tubulin-Different-Phenotype (%)” value [1] was 32% and 34%, the “Total Cell Count” value [1] was 157 and 159 and the “Population Apoptotic (%)” value [2] was 52% and 37%. The “Population Healthy Nuclei (%)” value [2] was 73% and 40%, the “Population Hoechst High Intensity Objects (%)” value [2] was 3% and 6% and the “Population Membrane Permeable-Phenotype (%)” value [2] was 0% and 2%. The “Population Mitochondria Different-Phenotype (%)” value [2] was 6% and 10%, the “Population Mitotic Cells (%)” value [2] was 48% and 62% and the “Population Normal (%)” value [2] was 96% and 93%. For the same compound, the “Population Pyknosed Nuclei (%)” value [2] was 16% and 28%, the “Population Tubulin-Different-Phenotype (%)” value [2] was 54% and 56% and the “Total Cell Count” value [2] was 161 and 134. For the same compound, the “Population Apoptotic (%)” value [3] was 63% and 48%, the “Population Fragmented Nuclei (%)” value [3] was 19% and 28% and the “Population Healthy Nuclei (%)” value [3] was 63% and 51%. For the same compound, the “Population Hoechst High Intensity Objects (%)” value [3] was 1%, the “Population Membrane Permeable-Phenotype (%)” value [3] was 0% and 5% and the “Population Mitochondria Different-Phenotype (%)” value [3] was 4% and 3%. The “Population Mitotic Cells (%)” value [3] was 36% and 51%, the “Population Normal (%)” value [3] was 98% and the “Population Pyknosed Nuclei (%)” value [3] was 17% and 19%. The “Population Tubulin-Different-Phenotype (%)” value [3] was 32% and 31%, the “Total Cell Count” value [3] was 170 and 155 and the “Population Apoptotic (%)” value [4] was 36% and 43%. For the same compound, the “Population Fragmented Nuclei (%)” value [4] was 13% and 34%, the “Population Healthy Nuclei (%)” value [4] was 74% and 48% and the “Population Hoechst High Intensity Objects (%)” value [4] was 7%. The “Population Membrane Permeable-Phenotype (%)” value [4] was 1% and 3%, the “Population Mitochondria Different-Phenotype (%)” value [4] was 7% and 10% and the “Population Mitotic Cells (%)” value [4] was 63% and 56%. For the same compound, the “Population Normal (%)” value [4] was 92%, the “Population Pyknosed Nuclei (%)” value [4] was 11% and 17% and the “Population Tubulin-Different-Phenotype (%)” value [4] was 39% and 70%. The “Total Cell Count” value [4] was 172 and 145, the “Population Apoptotic (%)” value [5] was 40% and 58% and the “Population Fragmented Nuclei (%)” value [5] was 14% and 32%. The “Population Healthy Nuclei (%)” value [5] was 70% and 52%, the “Population Hoechst High Intensity Objects (%)” value [5] was 7% and 3% and the “Population Membrane Permeable-Phenotype (%)” value [5] was 0% and 4%. For the same compound, the “Population Mitochondria Different-Phenotype (%)” value [5] was 5% and 4%, the “Population Mitotic Cells (%)” value [5] was 59% and 41% and the “Population Normal (%)” value [5] was 92% and 96%. The “Population Pyknosed Nuclei (%)” value [5] was 14% and 15%, the “Population Tubulin-Different-Phenotype (%)” value [5] was 35% and 43% and the “Total Cell Count” value [5] was 160 and 163. The “Population Apoptotic (%)” value [6] was 57% and 56%, the “Population Healthy Nuclei (%)” value [6] was 79% and 51% and the “Population Hoechst High Intensity Objects (%)” value [6] was 5% and 3%. The “Population Membrane Permeable-Phenotype (%)” value [6] was 0% and 3%, the “Population Mitochondria Different-Phenotype (%)” value [6] was 13% and 10% and the “Population Mitotic Cells (%)” value [6] was 42% and 43%. For the same compound, the “Population Normal (%)” value [6] was 94% and 96%, the “Population Pyknosed Nuclei (%)” value [6] was 9% and 12% and the “Population Tubulin-Different-Phenotype (%)” value [6] was 51% and 69%. For the same compound, the “Total Cell Count” value [6] was 155 and 134.

For `Cc1cc(=O)n(C)c2cc(N3C(=O)CC[C@H](NS(=O)(=O)CC(C)C)[C@H]3c3ccc(Cl)cc3)ccc12`, the “Population Apoptotic (%)” value [1] was 31% and 38%, the “Population Fragmented Nuclei (%)” value [1] was 16% and 20% and the “Population Healthy Nuclei (%)” value [1] was 56% and 38%. The “Population Hoechst High Intensity Objects (%)” value [1] was 2% and 10%, the “Population Membrane Permeable-Phenotype (%)” value [1] was 0% and 8% and the “Population Mitochondria Different-Phenotype (%)” value [1] was 4%. For the same compound, the “Population Mitotic Cells (%)” value [1] was 68% and 62%, the “Population Normal (%)” value [1] was 97% and 89% and the “Population Pyknosed Nuclei (%)” value [1] was 26% and 40%. For the same compound, the “Population Tubulin-Different-Phenotype (%)” value [1] was 34% and 61%, the “Total Cell Count” value [1] was 135 and 137 and the “Population Apoptotic (%)” value [2] was 41% and 18%. For the same compound, the “Population Fragmented Nuclei (%)” value [2] was 11% and 26%, the “Population Healthy Nuclei (%)” value [2] was 40% and 31% and the “Population Hoechst High Intensity Objects (%)” value [2] was 3% and 11%. The “Population Membrane Permeable-Phenotype (%)” value [2] was 1% and 8%, the “Population Mitochondria Different-Phenotype (%)” value [2] was 8% and the “Population Mitotic Cells (%)” value [2] was 58% and 82%. The “Population Normal (%)” value [2] was 96% and 88%, the “Population Pyknosed Nuclei (%)” value [2] was 48% and 42% and the “Population Tubulin-Different-Phenotype (%)” value [2] was 86% and 94%. The “Total Cell Count” value [2] was 149 and 133, the “Population Apoptotic (%)” value [3] was 34% and 50% and the “Population Fragmented Nuclei (%)” value [3] was 18% and 26%. For the same compound, the “Population Healthy Nuclei (%)” value [3] was 62% and 44%, the “Population Hoechst High Intensity Objects (%)” value [3] was 2% and 10% and the “Population Mitochondria Different-Phenotype (%)” value [3] was 4% and 5%. The “Population Mitotic Cells (%)” value [3] was 65% and 50%, the “Population Normal (%)” value [3] was 97% and 89% and the “Population Pyknosed Nuclei (%)” value [3] was 18% and 29%. For the same compound, the “Population Tubulin-Different-Phenotype (%)” value [3] was 24% and 70%, the “Total Cell Count” value [3] was 140 and 128 and the “Population Apoptotic (%)” value [4] was 43% and 42%. The “Population Fragmented Nuclei (%)” value [4] was 14% and 28%, the “Population Healthy Nuclei (%)” value [4] was 46% and 26% and the “Population Hoechst High Intensity Objects (%)” value [4] was 10% and 8%. For the same compound, the “Population Membrane Permeable-Phenotype (%)” value [4] was 0% and 17%, the “Population Mitochondria Different-Phenotype (%)” value [4] was 19% and 8% and the “Population Mitotic Cells (%)” value [4] was 56% and 57%. For the same compound, the “Population Normal (%)” value [4] was 90% and 91%, the “Population Pyknosed Nuclei (%)” value [4] was 39% and 45% and the “Population Tubulin-Different-Phenotype (%)” value [4] was 88% and 85%. The “Total Cell Count” value [4] was 150 and 143, the “Population Apoptotic (%)” value [5] was 48% and 46% and the “Population Fragmented Nuclei (%)” value [5] was 27% and 35%. For the same compound, the “Population Healthy Nuclei (%)” value [5] was 54%, the “Population Hoechst High Intensity Objects (%)” value [5] was 2% and 7% and the “Population Membrane Permeable-Phenotype (%)” value [5] was 1% and 8%. The “Population Mitochondria Different-Phenotype (%)” value [5] was 2% and 8%, the “Population Mitotic Cells (%)” value [5] was 52% and 53% and the “Population Normal (%)” value [5] was 97% and 92%. The “Population Pyknosed Nuclei (%)” value [5] was 18% and 9%, the “Population Tubulin-Different-Phenotype (%)” value [5] was 27% and 73% and the “Total Cell Count” value [5] was 141 and 142. The “Population Apoptotic (%)” value [6] was 61% and 54%, the “Population Fragmented Nuclei (%)” value [6] was 23% and 34% and the “Population Healthy Nuclei (%)” value [6] was 38% and 37%. The “Population Hoechst High Intensity Objects (%)” value [6] was 15% and 10%, the “Population Membrane Permeable-Phenotype (%)” value [6] was 0% and 25% and the “Population Mitochondria Different-Phenotype (%)” value [6] was 24% and 8%. The “Population Mitotic Cells (%)” value [6] was 38% and 45%, the “Population Normal (%)” value [6] was 84% and 89% and the “Population Pyknosed Nuclei (%)” value [6] was 37% and 27%. For the same compound, the “Population Tubulin-Different-Phenotype (%)” value [6] was 92% and 87% and the “Total Cell Count” value [6] was 153 and 141.
